The source of these data is ChEMBL document CHEMBL1148427, “Diastereoselective synthesis and configuration-dependent activity of (3-substituted-cycloalkyl)glycine pyrrolidides and thiazolidides as dipeptidyl peptidase IV inhibitors” (Bioorg Med Chem Lett, 2004).

A short description of assay [1]: Inhibitory activity against human aminopeptidase P.
A further assay deals with Dipeptidyl peptidase 4 (Homo sapiens, UniProt P27487). The assay can be described thus: Inhibitory activity against human recombinant Dipeptidylpeptidase IV. A digest of the protocol:
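Human recombinant enzyme run in a fluorometric assay with Gly-Pro-AMC as substrate. Cleavage releases fluorescent 7-amino-4-methylcoumarin, which is read to give IC50 values.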

A further assay has as its target Dipeptidyl peptidase 2 (Homo sapiens, UniProt Q9UHL4). The assay can be described thus: Inhibitory activity against human quiescent cell proline dipeptidase.
For assay [2], the target named is T1, Prolyl endopeptidase (Homo sapiens, UniProt P48147).
T1 sequence (P48147 whole entry): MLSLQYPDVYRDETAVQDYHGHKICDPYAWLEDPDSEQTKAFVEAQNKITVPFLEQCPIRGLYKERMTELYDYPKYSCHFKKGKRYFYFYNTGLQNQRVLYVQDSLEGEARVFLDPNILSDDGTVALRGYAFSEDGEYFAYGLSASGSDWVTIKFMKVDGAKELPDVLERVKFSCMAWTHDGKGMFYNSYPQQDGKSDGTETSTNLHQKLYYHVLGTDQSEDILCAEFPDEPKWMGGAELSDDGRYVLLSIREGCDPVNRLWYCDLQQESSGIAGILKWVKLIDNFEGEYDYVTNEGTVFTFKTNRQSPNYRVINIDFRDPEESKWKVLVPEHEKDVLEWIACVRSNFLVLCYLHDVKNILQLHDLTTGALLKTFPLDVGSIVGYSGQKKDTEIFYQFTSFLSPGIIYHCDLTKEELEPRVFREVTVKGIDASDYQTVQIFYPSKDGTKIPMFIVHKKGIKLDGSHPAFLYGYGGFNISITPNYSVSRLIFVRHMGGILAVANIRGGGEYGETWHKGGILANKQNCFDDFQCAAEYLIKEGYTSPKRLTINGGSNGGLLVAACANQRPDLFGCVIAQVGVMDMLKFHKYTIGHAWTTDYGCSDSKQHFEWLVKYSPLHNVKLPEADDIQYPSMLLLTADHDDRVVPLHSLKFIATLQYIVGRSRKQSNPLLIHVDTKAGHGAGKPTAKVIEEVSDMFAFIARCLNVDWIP
The assay can be described thus: Inhibitory activity against human prolylendopeptidase.

Assay [3] deals with T1, Prolyl endopeptidase. The assay can be described thus: Inhibitory activity against human prolyl endopeptidase.

Sequence of Dipeptidyl peptidase 4 (P27487 whole entry): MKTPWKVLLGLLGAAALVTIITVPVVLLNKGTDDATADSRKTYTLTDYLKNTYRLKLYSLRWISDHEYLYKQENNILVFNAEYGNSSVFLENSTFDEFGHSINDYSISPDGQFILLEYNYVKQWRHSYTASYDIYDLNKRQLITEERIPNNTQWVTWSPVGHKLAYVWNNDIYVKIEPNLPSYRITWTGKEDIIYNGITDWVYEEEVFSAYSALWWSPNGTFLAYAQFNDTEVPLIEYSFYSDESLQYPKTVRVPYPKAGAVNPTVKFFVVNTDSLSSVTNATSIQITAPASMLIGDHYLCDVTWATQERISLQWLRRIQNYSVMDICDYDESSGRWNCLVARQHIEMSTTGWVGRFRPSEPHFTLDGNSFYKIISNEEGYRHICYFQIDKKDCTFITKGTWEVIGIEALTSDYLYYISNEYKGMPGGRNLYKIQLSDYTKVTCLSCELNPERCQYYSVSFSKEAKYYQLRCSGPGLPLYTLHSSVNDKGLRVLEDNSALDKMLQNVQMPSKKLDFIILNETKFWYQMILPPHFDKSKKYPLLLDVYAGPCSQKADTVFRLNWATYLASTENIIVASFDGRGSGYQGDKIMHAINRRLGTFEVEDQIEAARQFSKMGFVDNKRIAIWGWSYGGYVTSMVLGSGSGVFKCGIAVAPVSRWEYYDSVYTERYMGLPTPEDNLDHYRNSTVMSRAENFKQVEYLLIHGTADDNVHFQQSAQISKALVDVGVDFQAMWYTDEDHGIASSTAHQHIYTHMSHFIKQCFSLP

Take `COc1ccc(NC(=O)O[C@H]2CCC[C@H]([C@H](N)C(=O)N3CCCC3)C2)cc1`: the IC50 is greater than 100000 nM in assay [1], 480 nM at Dipeptidyl peptidase 4, 780 nM at Dipeptidyl peptidase 2 and greater than 100000 nM against Prolyl endopeptidase [2].
Consider `CS(=O)(=O)NCCS(=O)(=O)N[C@H]1CC[C@H]([C@H](N)C(=O)N2CCCC2)C1`, for which the IC50 in assay [1] was greater than 100000 nM; at Dipeptidyl peptidase 4 it was 95 nM; at Dipeptidyl peptidase 2, 2000 nM; on Prolyl endopeptidase [2], greater than 100000 nM.
For `N[C@H](C(=O)N1CCCC1)[C@H]1CC[C@@H](O)C1`, the IC50 in assay [1] was greater than 100000 nM; on Dipeptidyl peptidase 4, 4600 nM; against Dipeptidyl peptidase 2, 50000 nM; at Prolyl endopeptidase [3], greater than 100000 nM.
`CS(=O)(=O)c1ccccc1S(=O)(=O)N[C@H]1CC[C@H]([C@H](N)C(=O)N2CCCC2)C1`: the IC50 in assay [1] is greater than 100000 nM; on Dipeptidyl peptidase 4 it was 150 nM; against Dipeptidyl peptidase 2, 1000 nM; at Prolyl endopeptidase [2] it was greater than 100000 nM.
As for `CS(=O)(=O)c1ccc(S(=O)(=O)N[C@H]2CC[C@H]([C@H](N)C(=O)N3CCCC3)C2)cc1`, the IC50 in assay [1] is greater than 100000 nM; at Dipeptidyl peptidase 4, 130 nM; on Dipeptidyl peptidase 2, 19000 nM; against Prolyl endopeptidase [2], greater than 100000 nM.
For the compound `N[C@H](C(=O)N1CCCC1)[C@H]1CCC[C@@H](OC(=O)Nc2ccc(I)cc2)C1`, the IC50 in assay [1] is greater than 100000 nM; at Dipeptidyl peptidase 4, 110 nM; at Dipeptidyl peptidase 2 it was 420 nM; against Prolyl endopeptidase [2] it was 27000 nM.
Consider `N[C@H](C(=O)N1CCSC1)[C@H]1CC[C@H](NC(=O)c2cccc3ccccc23)C1`, for which the IC50 in assay [1] is greater than 100000 nM; on Dipeptidyl peptidase 4, 47 nM; against Dipeptidyl peptidase 2 it was 240 nM; against Prolyl endopeptidase [2] it was 1400 nM.
For the compound `COc1ccc(NC(=O)O[C@@H]2CCC[C@H]([C@H](N)C(=O)N3CCCC3)C2)cc1`, the IC50 in assay [1] was greater than 100000 nM; on Dipeptidyl peptidase 4, 180 nM; against Dipeptidyl peptidase 2 it was 2500 nM; at Prolyl endopeptidase [2], greater than 100000 nM.
Turning to `N[C@H](C(=O)N1CCCC1)[C@H]1CCC[C@H](OC(=O)Nc2ccc(I)cc2)C1`, the IC50 was greater than 100000 nM in assay [1], 330 nM at Dipeptidyl peptidase 4, 110 nM against Dipeptidyl peptidase 2 and greater than 100000 nM on Prolyl endopeptidase [2].
Regarding `N[C@H](C(=O)N1CCCC1)[C@H]1CCC[C@H](O)C1`, the IC50 in assay [1] was greater than 100000 nM; on Dipeptidyl peptidase 4, 290 nM; against Dipeptidyl peptidase 2, 40000 nM; on Prolyl endopeptidase [2] it was greater than 100000 nM.
In the case of `CS(=O)(=O)NCCS(=O)(=O)N[C@@H]1CC[C@@H]([C@H](N)C(=O)N2CCCC2)C1`, the IC50 in assay [1] is greater than 100000 nM; at Dipeptidyl peptidase 4, 71 nM; against Dipeptidyl peptidase 2 it was 21000 nM; at Prolyl endopeptidase [3] it was greater than 100000 nM.
For the compound `N[C@H](C(=O)N1CCCC1)[C@H]1CC[C@H](O)C1`, the IC50 in assay [1] is greater than 100000 nM; at Dipeptidyl peptidase 4, 840 nM; against Dipeptidyl peptidase 2, 46000 nM; at Prolyl endopeptidase [2], greater than 100000 nM.
`N[C@H](C(=O)N1CCSC1)[C@H]1CC[C@@H](OC(=O)Nc2cccc(F)c2)C1`: the IC50 is greater than 100000 nM in assay [1], 210 nM on Dipeptidyl peptidase 4, 75 nM against Dipeptidyl peptidase 2 and greater than 100000 nM on Prolyl endopeptidase [2].
On to `CS(=O)(=O)c1ccc(S(=O)(=O)N[C@H]2CC[C@@H]([C@H](N)C(=O)N3CCCC3)C2)cc1`, for which the concentration for half-maximal inhibition (IC50) in assay [1] was greater than 100000 nM; on Dipeptidyl peptidase 4, 420 nM; on Dipeptidyl peptidase 2, 4000 nM; against Prolyl endopeptidase [2] it was greater than 100000 nM.
For the compound `N[C@H](C(=O)N1CCCC1)[C@@H]1CC[C@@H](NS(=O)(=O)c2ccc(OC(F)(F)F)cc2)C1`, the IC50 in assay [1] was greater than 100000 nM; at Dipeptidyl peptidase 4 it was 170 nM; against Dipeptidyl peptidase 2, 1700 nM; against Prolyl endopeptidase [2], greater than 100000 nM.
On to `N[C@H](C(=O)N1CCSC1)[C@H]1CC[C@H](NC(=O)Nc2cccc3ccccc23)C1`, for which the IC50 was greater than 100000 nM in assay [1], 43 nM at Dipeptidyl peptidase 4, 26 nM against Dipeptidyl peptidase 2 and 2100 nM at Prolyl endopeptidase [2].
For the compound `N[C@H](C(=O)N1CCCC1)[C@H]1CC[C@@H](NS(=O)(=O)c2ccc(OC(F)(F)F)cc2)C1`, the IC50 in assay [1] was greater than 100000 nM; at Dipeptidyl peptidase 4 it was 550 nM; at Dipeptidyl peptidase 2, 750 nM; on Prolyl endopeptidase [2], greater than 100000 nM.
`CS(=O)(=O)c1ccc(S(=O)(=O)N[C@@H]2CC[C@@H]([C@H](N)C(=O)N3CCCC3)C2)cc1`: the IC50 was greater than 100000 nM in assay [1], 13 nM at Dipeptidyl peptidase 4, 1600 nM against Dipeptidyl peptidase 2 and greater than 100000 nM on Prolyl endopeptidase [2].
As to `N[C@@H](C(=O)N1CCSC1)[C@H]1CC[C@@H](OC(=O)Nc2cccc(F)c2)C1`, the IC50 in assay [1] was greater than 100000 nM; on Dipeptidyl peptidase 4, 1200 nM; at Dipeptidyl peptidase 2 it was 540 nM; on Prolyl endopeptidase [2], greater than 100000 nM.

By IC50 is commonly meant the concentration needed to halve the response being measured.
